In ChEMBL document CHEMBL3400073, “Design, synthesis and biological evaluation of new hybrid anticonvulsants derived from N-benzyl-2-(2,5-dioxopyrrolidin-1-yl)propanamide and 2-(2,5-dioxopyrrolidin-1-yl)butanamide derivatives” (Bioorg Med Chem, 2015):
The source made the active and inactive calls. No cut-off for these calls is given here.

How the values were obtained:
[1] = test system: Liver microsome; assay: Drug metabolism in human liver microsomes assessed as metabolite formation treated with 50 uM 2-(2,5-Dioxopyrrolidin-1-yl)-N-(2-fluorobenzyl)propanamide pre-incubated at 37 degC for 5 mins before addition of NADPH regeneration system measured after 120 mins by UPLC-MS/MS method; assay type: ADME; details: 2 h
Outline: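 Pooled human liver microsomes from adult males and females were used at 1 mg/ml in 0.1 M Tris-HCl, pH 7.4. After the 5 min preincubation, the NADPH regeneration system was added and the reaction ran for 120 min. It was quenched with cold methanol and centrifuged, and the supernatant was analysed by UPLC-MS/MS with ESI on a tandem quadrupole.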

[2] = test system: Mus musculus; assay: Anticonvulsant activity in intraperitoneally dosed Albino Swiss CD1 mouse after 0.5 hrs by subcutaneous pentylenetetrazole test; assay type: functional
Outline: (§1)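 Male CD-1 mice were dosed ip (0.1 mL/10 g, methylcellulose vehicle), at least four dose groups of 6 mice each. Protection in MES meant no hindlimb tonic extension after a 25 mA, 50 Hz, 0.2 s ear-electrode shock. Protection in scPTZ meant no clonus over 30 min.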

[3] = test system: Mus musculus; assay: Neurological toxicity in Albino Swiss CD1 mouse at 100 mg/kg, ip after 0.5 hrs by rotarod test; assay type: organism-based; design: dose 100 mg/kg, route intraperitoneal; details: in vivo
Outline: (§2)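 Mice were trained on a 2 cm rod for 3 min, with unlimited trials, at least 24 h before testing. Each was then dosed ip at 100 mg/kg and tested at 10 rpm 0.5 h or 2 h later, in groups of 4. Failure to stay on the rod for at least 1 min indicated neurotoxicity.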

[4] = test system: Mus musculus; assay: Neurological toxicity in Albino Swiss CD1 mouse at 100 mg/kg, ip after 2 hrs by rotarod test; assay type: organism-based; design: dose 100 mg/kg, route intraperitoneal; details: in vivo; outline: as §2
[5] = test system: Mus musculus; assay: Anticonvulsant activity in Albino Swiss CD1 mouse at 100 mg/kg, ip after 0.5 hrs by maximal electroshock test; assay type: functional, organism-based; design: dose 100 mg/kg
Outline: (§3)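 Male CD-1 mice, 16–26 g, in groups of 4, each mouse used once, were given 100 mg/kg ip (0.1 mL/10 g, methylcellulose vehicle). MES used 25 mA, 500 V, 50 Hz delivered by ear electrodes for 0.2 s, and absence of hindlimb tonic extension counted as protection. In scPTZ, mice without clonic convulsions over 30 min of observation counted as protected. Both tests were run 0.5 h or 2 h after dosing.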

[6] = test system: Mus musculus; assay: Anticonvulsant activity in Albino Swiss CD1 mouse at 100 mg/kg, ip after 2 hrs by maximal electroshock test; assay type: functional, organism-based; design: dose 100 mg/kg; outline: as §3
[7] = test system: Mus musculus; assay: Anticonvulsant activity in Albino Swiss CD1 mouse at 100 mg/kg, ip after 2 hrs by subcutaneous pentylenetetrazole test; assay type: functional, organism-based; design: dose 100 mg/kg; outline: as §3
[8] = test system: Mus musculus; assay: Anticonvulsant activity in intraperitoneally dosed Albino Swiss CD1 mouse assessed as time to peak effect by maximal electroshock test; assay type: functional
[9] = test system: Mus musculus; assay: Anticonvulsant activity in intraperitoneally dosed Albino Swiss CD1 mouse assessed as time to peak effect after 2 hrs by subcutaneous pentylenetetrazole test; assay type: functional
[10] = test system: Mus musculus; assay: Anticonvulsant activity in intraperitoneally dosed Albino Swiss CD1 mouse by subcutaneous pentylenetetrazole test; assay type: functional; outline: as §1
[11] = Neurological toxicity in intraperitoneally dosed Albino Swiss CD1 mouse by rotarod test; assay type: organism-based; details: in vivo, ip
Outline: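 Mice trained on the rotarod were given various ip doses, four groups in all, and tested at 10 rpm. Failure to stay on the rod for at least 1 min indicated neurotoxicity.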

[12] = test system: Mus musculus; assay: Protective index, ratio of neurotoxic TD50 in Albino Swiss CD1 mouse by rotarod test to anticonvulsant ED50 in Albino Swiss CD1 mouse by subcutaneous pentylenetetrazole test
Outline: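 The protective index is the rotarod TD50 divided by the MES or scPTZ ED50. Each value came from ip dosing in male CD-1 mice with probit analysis, and the reference drugs were tested under the same conditions.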

[13] = test system: Mus musculus; assay: Potency index, ratio of ED50 for […] acid to ED50 for compound in intraperitoneally dosed Albino Swiss CD1 mouse by subcutaneous pentylenetetrazole test; assay type: functional
[14] = test system: Mus musculus; assay: Ratio of protective index for […] acid to protective index for compound in intraperitoneally dosed Albino Swiss CD1 mouse
[15] = test system: Mus musculus; assay: Anticonvulsant activity in intraperitoneally dosed Albino Swiss CD1 mouse after 2 hrs by maximal electroshock test; assay type: functional; outline: as §1
[16] = test system: Mus musculus; assay: Anticonvulsant activity in Albino Swiss CD1 mouse at 100 mg/kg, ip after 0.5 hrs by subcutaneous pentylenetetrazole test; assay type: functional, organism-based; design: dose 100 mg/kg; outline: as §3
[17] = test system: Mus musculus; assay: Anticonvulsant activity in intraperitoneally dosed Albino Swiss CD1 mouse by maximal electroshock test; assay type: functional; details: Albino Swiss CD1, ip; outline: as §1
[18] = test system: Mus musculus; assay: Anticonvulsant activity in intraperitoneally dosed Albino Swiss CD1 mouse after 0.5 hrs by maximal electroshock test; assay type: functional; outline: as §1
[19] = test system: HEK293; assay: Antiproliferative activity against HEK293 cells at 0.01 to 250 uM after 48 hrs by formazan based EZ4U assay; assay type: cell-based; details: human, hek293, 48 h
Outline: (§4)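 HEK-293 cells (1.5 × 10^4/well) and IMR-32 cells (2 × 10^4/well) were grown in DMEM with 10% FBS for 24 h to 60% confluence. Compound was diluted from a 25 mM DMSO stock to 0.01–250 µM final, with DMSO at or below 1%, and incubated 48 h at 37 °C in 5% CO2. EZ4U reagent was added for 5 h, then absorbance was read at 492 nm.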

[20] = Cytotoxic activity against human IMR32 cells at 0.01 to 250 uM after 48 hrs by formazan based EZ4U assay; assay type: cell-based; details: imr-32, 48 h; outline: as §4

SMILES | Drug metabolism [1] | MED50 [2] | Activity [3] | Activity [4] | Activity [5] | Activity [6] | Activity [7] | Time [8] | Time [9] | ED50 [10] | TD50 [11] | Ratio TD50/ED50 [12] | Ratio ED50 [13] | Ratio [14] | MED50 [15] | Activity [16] | ED50 [17] | MED50 [18] | Activity [19] | Activity [20]
O=C(NCc1ccccc1F)C(CO)N1C(=O)CCC1=O (stereo not drawn) | metabolite_detected |  |  |  |  |  |  |  |  |  |  |  |  |  |  |  |  |  |  | 
CCC(C(=O)NCc1cccc(F)c1)N1C(=O)CCC1=O (racemic) |  | 100 mg/kg | Non-toxic | Non-toxic | inactive | inactive | inactive | 0.5 h | 0.5 h | 47.4 mg/kg | 327 mg/kg | 6.89 | 2.96 | 3.05 |  |  |  |  |  | 
CC1CC(=O)N(C(C)C(=O)NCc2ccc(C(F)(F)F)cc2)C1=O (racemic) |  |  | Non-toxic | Non-toxic | inactive |  | inactive | 2 h | 2 h |  |  |  |  |  | 100 mg/kg | inactive | > 150 mg/kg |  |  | 
CC(C(=O)NCc1ccccc1F)N1C(=O)CCC1=O (racemic) |  | 100 mg/kg | Non-toxic | Non-toxic |  | inactive | inactive | 0.5 h | 0.5 h |  |  |  |  |  |  |  |  | 100 mg/kg | Non-toxic | Non-toxic
